Results of several laboratories.
Lines come from different studies, so protocols differ.
Target: Homeodomain-interacting protein kinase 3 (HIPK3, Homo sapiens, UniProt Q9H422)

C=CC(=O)N1CCC([C@@H]2CCNc3c(C(N)=O)c(-c4ccc(Oc5ccccc5)cc4)nn32)CC1
inhibition (enzyme activity; inhibitor; 1 µM): 4%

CN1CCN(C(=O)c2ccc(NC(=O)Nc3ccc(N(C)c4ccnc(Nc5ccc(CS(C)(=O)=O)cc5)n4)cc3)cc2)CC1
remaining binding (binding; competition with immobilised ligand; 1 µM): 71%

C#Cc1cc(-c2cc(Nc3nc(N[C@@H](C)c4ccc(F)cn4)ncc3Cl)n[nH]2)ccc1C=O
inhibition (enzyme activity; inhibitor; 0.2 µM): 39.6%

CC(C)S(=O)(=O)c1ccc2nccc(Nc3ccc4sc(C5CCCC5)nc4c3)c2c1
activity vs control (enzyme activity; inhibitor; 1 µM): 102%

CO[C@@H]1[C@H](N(C)C(=O)c2ccccc2)C[C@H]2O[C@]1(C)n1c3ccccc3c3c4c(c5c6ccccc6n2c5c31)C(=O)NC4
inhibition (enzyme activity; inhibitor; 1 µM): 30%

Cc1ccc(NC(=O)c2ccnc(C(F)(F)F)c2)cc1-c1cc(OCCO)nc(N2CCOCC2)c1
remaining binding (binding; competition with immobilised ligand; 1 µM): 98%

CCCCC(=O)Nc1ccc(-c2ccc3ncn(CCC)c(=O)c3c2)cn1
remaining binding (binding; competition with immobilised ligand; 0.5 µM): 100%

C1=C/COCc2cc(ccc2OCCN2CCCC2)Nc2nccc(n2)-c2cccc(c2)COC/1
remaining binding (binding; 0.1 µM): 15%
